Assay results reported in ChEMBL document CHEMBL4480374, “Methoxy substituted 2-benzylidene-1-indanone derivatives as A1 and/or A2A AR antagonists for the potential treatment of neurological conditions” (Medchemcomm, 2019).

Legend:
Adenosine receptor A1 [1] = molecular target: T1, Adenosine receptor A1 (Rattus norvegicus, UniProt P25099); experiment: Displacement of [3H]DPCPX from adenosine A1 receptor in rat brain membranes by radioligand competition assay; type: cell membranes
T1 sequence (P25099 whole entry): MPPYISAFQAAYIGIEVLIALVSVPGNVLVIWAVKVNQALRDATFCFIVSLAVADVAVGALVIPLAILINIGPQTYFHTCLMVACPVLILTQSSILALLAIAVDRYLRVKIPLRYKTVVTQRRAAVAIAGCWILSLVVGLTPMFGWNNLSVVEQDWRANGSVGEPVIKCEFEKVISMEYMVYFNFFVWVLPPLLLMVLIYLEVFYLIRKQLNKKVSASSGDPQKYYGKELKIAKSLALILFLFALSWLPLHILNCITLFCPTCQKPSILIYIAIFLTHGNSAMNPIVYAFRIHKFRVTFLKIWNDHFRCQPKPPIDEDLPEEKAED

[2] = molecular target: T2, Adenosine receptor A1 (Rattus norvegicus) (UniProt P25099); experiment: Displacement of [3H]DPCPX from adenosine A1 receptor in rat brain membranes at 100 uM by radioligand competition assay relative to control; type: cell membranes
T2 sequence (whole entry): T1 sequence (P25099 whole entry)
In short: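 Percentage displacement of radioligand recorded at the maximum tested concentration, 100 μM. Nonspecific binding defined with 100 μM CPA.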

Adenosine receptor A2a [3] = molecular target: T3, Adenosine receptor A2a (Rattus norvegicus, UniProt P30543); experiment: Displacement of [3H]NECA from adenosine A2A receptor in rat striatal membranes by radioligand competition assay; type: cell membranes, Striatum, Membrane
T3 sequence (P30543 whole entry): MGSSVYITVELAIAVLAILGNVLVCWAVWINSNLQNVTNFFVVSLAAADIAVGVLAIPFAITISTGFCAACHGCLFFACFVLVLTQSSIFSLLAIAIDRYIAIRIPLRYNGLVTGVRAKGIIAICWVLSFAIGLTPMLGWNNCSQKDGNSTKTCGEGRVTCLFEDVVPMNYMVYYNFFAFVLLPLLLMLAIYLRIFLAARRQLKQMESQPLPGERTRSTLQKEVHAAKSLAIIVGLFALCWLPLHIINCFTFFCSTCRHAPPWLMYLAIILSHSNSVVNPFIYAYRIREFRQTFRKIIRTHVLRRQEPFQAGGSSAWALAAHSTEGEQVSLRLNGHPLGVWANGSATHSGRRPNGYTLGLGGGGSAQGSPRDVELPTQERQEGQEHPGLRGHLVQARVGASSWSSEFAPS

[4] = molecular target: Adenosine receptor A2a (Rattus norvegicus) (UniProt P30543); experiment: Displacement of [3H]NECA from adenosine A2A receptor in rat striatal membranes at 100 uM by radioligand competition assay relative to control; type: cell membranes; settings: Striatum, Membrane
Chain of Adenosine receptor A2a (Rattus norvegicus) (P30543 whole entry): as above
In short: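 Rat striatal membranes, [3H]NECA at 4 nM (Kd = 15.3 nM) with CPA added to minimise A1 binding. Percentage radioligand displacement recorded at the highest tested concentration, 100 μM. Nonspecific binding defined with 100 μM CPA.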

Adenosine receptor A2a [5] = molecular target: T3, Adenosine receptor A2a; experiment: Antagonist activity at rat adenosine A2A receptor
In short: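 Competition binding at A2A in rat striatal membranes with [3H]NECA (4 nM; Kd = 15.3 nM), with CPA present to limit [3H]NECA binding to A1. Nonspecific binding defined with 100 μM CPA (final). Ki derived from IC50 of sigmoidal dose-response curves of specific binding vs log concentration. Triplicate incubations, mean ± SEM.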

Adenosine receptor A1 [6] = molecular target: T1, Adenosine receptor A1; experiment: Antagonist activity at rat adenosine A1 receptor
Rattus norvegicus = organism: Rattus norvegicus; experiment: Selectivity index, ratio of Ki for adenosine A1 receptor in rat brain membranes to Ki for adenosine A2A receptor in rat striatal membranes; type: cell membranes
In short: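 Selectivity index calculated as the ratio A1 Ki / A2A Ki. […] A2A Ki measured by [3H]NECA (4 nM, with CPA) competition in rat striatal membranes. Ki values are triplicate means.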

Adenosine receptor A1 [7] = molecular target: T1, Adenosine receptor A1; experiment: Displacement of [3H]DPCPX from adenosine A1 receptor in rat brain membranes in presence of GTP by radioligand competition assay; type: cell membranes
[8] = molecular target: T2, Adenosine receptor A1 (Rattus norvegicus); experiment: Selectivity index, ratio of Ki for adenosine A1 receptor in rat brain membranes in presence of GTP to Ki for adenosine A1 receptor in rat brain membranes in absence of GTP; type: cell membranes
In short: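 Both determined by [3H]DPCPX (0.1 nM) competition in rat whole brain membranes, nonspecific binding by 10 μM unlabelled DPCPX. A shift of about 1 is taken as antagonism.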

SMILES	Ki (Adenosine receptor A1 [1]) [µM]	inhibition [2] [%]	Ki (Adenosine receptor A2a [3]) [µM]	inhibition [4] [%]	Ki (Adenosine receptor A2a [5]) [µM]	Ki (Adenosine receptor A1 [6]) [µM]	Ratio Ki (Rattus norvegicus)	Ki (Adenosine receptor A1 [7]) [µM]	Ratio Ki [8]
COc1ccc2c(c1)C/C(=C\c1ccccc1)C2=O	> 100	42	> 100	82					
COc1cccc2c1C/C(=C\c1ccc(N(C)C)cc1)C2=O	> 100	52	> 100	23					
O=C1/C(=C/c2ccc(O)cc2)Oc2cc(O)ccc21					> 100				
COc1cccc2c1C/C(=C\c1ccccc1)C2=O	1.65		> 100	62					
O=C1/C(=C/c2cccc(O)c2)CCc2c(O)cccc21	1.62		5.46						
O=C1/C(=C/c2ccc(O)c(O)c2)Oc2c1ccc(O)c2O					9.35	3.47			
COc1cc2c(cc1OC)C(=O)/C(=C/c1ccc(O)c(O)c1)C2	4.29		18				0.2		
COc1cccc2c1C/C(=C\c1cccc(O)c1)C2=O	0.041		0.097				0.4	0.06	1.46
COc1cc(OC)c(OC)cc1/C=C1\Cc2c(OC)cccc2C1=O	> 100	46	> 100	29					
COc1cccc2c1CCC2=O	> 100	78	> 100	72					
OC[C@H]1O[C@@H](n2cnc3c(NC4CCCC4)ncnc32)[C@H](O)[C@@H]1O [N6-CYCLOPENTYLADENOSINE]			0.163						
O=C1/C(=C/c2ccc(O)c(O)c2)Cc2cc3c(cc21)OCO3	> 100	70	1.07						

Results, then the compound that gave them:

Ki (Adenosine receptor A1 [1]) [µM]	inhibition [2] [%]	Ki (Adenosine receptor A2a [3]) [µM]	inhibition [4] [%]	Ki (Adenosine receptor A2a [5]) [µM]	Ki (Adenosine receptor A1 [6]) [µM]	Ratio Ki (Rattus norvegicus)	Ki (Adenosine receptor A1 [7]) [µM]	Ratio Ki [8]	SMILES
0.042		0.078				0.5			COc1cccc2c1C/C(=C\c1ccc(O)c(O)c1)C2=O
> 100	51	> 100	65						CN(C)c1ccc(/C=C2\Cc3ccccc3C2=O)cc1
3.28		6.32				0.5			COc1ccc2c(c1)C/C(=C\c1ccc(O)c(O)c1)C2=O
0.435		0.903				0.5	0.339	0.9	O=C1/C(=C/c2ccc(O)c(O)c2)Cc2c(O)cccc21
> 100	31	> 100	65						COc1cccc2c1C/C(=C\c1ccc(O)cc1)C2=O
> 100	64	> 100	47						COc1ccc2c(c1)C/C(=C\c1ccc(N(C)C)cc1)C2=O
